Compound activity: PubChem, The Scripps Research Institute Molecular Screening Center
TAAR1 antagonist – human TAAR1 antagonism; Q96RJ0; CHO RD-HGA16 TAAR1, Fluo-8 calcium fluorescence, antagonist; inhibition, % at 3 µM; 360,000 tested, 1.5% active;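 active = inhibition above a per-plate cutoff, the mean inhibition of test compounds on that plate plus 3 SD, cut at about 49% in these data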;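 also: 0% = DMSO plus EC80 beta-PEA response and 100% = DMSO alone without agonist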
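Material: CHO RD-HGA16 cells bearing hTAAR1; compound dosing: one-point dosing, 3 µM nominal final; schedule: dye loading 75 min at 37 °C, then 30 min room temperature; measured by: calcium fluorescence with Fluo-8; control set: vehicle and agonist controls; replication: n of 1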
CHRM1 antagonist – antagonists of human M1 muscarinic receptor. AID 588852. inhibition, % at 3 µM. P11229. CHO-K1 hM1, Fluo-8 calcium fluorescence, ACh EC80 antagonist. 360,000 tested, 1.3% active;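 active = percent inhibition above its own plate's cutoff, namely the mean of that plate's compound wells plus 3 SD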;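 also: peak over basal fluorescence ratio during 140 s after agonist addition; 0% = ACh EC80 plus DMSO and 100% = DMSO alone without agonist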
Target sequence (P11229 whole entry, looked up): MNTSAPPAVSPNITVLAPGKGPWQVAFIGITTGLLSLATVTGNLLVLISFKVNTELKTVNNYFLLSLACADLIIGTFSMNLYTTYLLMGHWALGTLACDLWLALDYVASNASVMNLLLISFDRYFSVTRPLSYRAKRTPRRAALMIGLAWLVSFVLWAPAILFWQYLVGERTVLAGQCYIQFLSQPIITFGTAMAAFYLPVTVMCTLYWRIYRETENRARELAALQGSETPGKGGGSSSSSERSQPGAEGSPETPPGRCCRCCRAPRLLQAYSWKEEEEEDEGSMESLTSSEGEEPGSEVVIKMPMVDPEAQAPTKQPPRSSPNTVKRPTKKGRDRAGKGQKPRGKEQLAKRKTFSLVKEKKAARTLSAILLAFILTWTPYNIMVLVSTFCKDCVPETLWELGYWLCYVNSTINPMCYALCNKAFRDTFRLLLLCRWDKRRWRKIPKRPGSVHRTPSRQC
CHRM1 PAM – positive allosteric modulators of human M1 muscarinic receptor; 360,000 tested, 0.088% active; CHO-K1 hM1, Fluo-8 calcium fluorescence, ACh EC20; 0% = ACh EC20, 100% = maximal ACh; P11229; AID 588819; activation, % at 3 µM; in the data active = activation above about 19%, passing the limit was not always enough
TAAR1 agonist – human TAAR1 agonism. CHO RD-HGA16 TAAR1, Fluo-8 calcium fluorescence; vehicle wells 0%, saturating PEA agonist 100%. activation, % at 3 µM. 360,000 tested, 0.99% active. AID 624467;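 active = activation above the mean activation of all test compounds in the run plus 3 SD, cut at about 38% in these data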
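Test system: RD-HGA16 (CHO) cells co-expressing Gα16 and hTAAR1 | Doses: Single dose, 3 µM | Schedule: 17-24 h seeding, 75 min 37 °C dye, 30 min RT | Evaluation: % activation from peak over basal fluorescence ratio, DMSO-to-PEA scaled | Technique: Kinetic Fluo-8 calcium fluorescence | Benchmarks: Low control DMSO, high control PEA (EC100)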
CHRM1 agonist – agonists of human M1 muscarinic receptor | activation, % at 3 µM | CHO-K1 hM1, Fluo-8 calcium fluorescence, agonist mode; 0% DMSO, 100% acetylcholine EC100 | 360,000 tested, 0.33% active | AID 588814;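 active = activation above the run's mean compound activation plus 3 SD, cut at about 16% in these data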;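 also: peak over basal fluorescence ratio within a 140 s kinetic read after compound addition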
Starred values were filed as active, the others as inactive. Sampled rows, rich in hits. Any-hit rate of the full collection: about 3.4%.

Results for COCCNC(=O)C(c1ccc(C)o1)N(Cc1ccco1)C(=O)c1snc(C(N)=O)c1N (stereo unspecified) ?
TAAR1 antagonist: 15; CHRM1 antagonist: 6; CHRM1 PAM: -8; TAAR1 agonist: 11; CHRM1 agonist: -3

Results for N#Cc1c(-c2ccc(Cl)cc2)c(-c2ccc(Cl)cc2)nn(CCO)c1=O ?
TAAR1 antagonist: -10; CHRM1 antagonist: -7; CHRM1 PAM: 0; TAAR1 agonist: -1; CHRM1 agonist: -5

How did COc1cccc([C@@H](NC(=O)C(F)(F)F)[C@@H]2CCCC=C2c2ccccc2)c1 do in these assays?
TAAR1 antagonist: -2; TAAR1 agonist: 0

What do the screens show for `CCOc1cc(CNC2CCCC2)cc(Cl)c1OCc1ccc(F)cc1`?
TAAR1 antagonist: 16; CHRM1 antagonist: -15; CHRM1 PAM: 1; TAAR1 agonist: 40*; CHRM1 agonist: 1

What do the screens show for `CC1=NN(c2ccccc2)C(=O)/C1=C\N1CC(C)OC(C)C1` (stereo unspecified)?
TAAR1 antagonist: 70*; CHRM1 antagonist: 1; CHRM1 PAM: 0; TAAR1 agonist: 98*; CHRM1 agonist: -3

How did O=C(C1CCN(S(=O)(=O)c2cccc3nsnc23)CC1)N1CCn2c1nc1ccccc12 do in these assays?
CHRM1 antagonist: -26; CHRM1 PAM: 12; CHRM1 agonist: 17*

How did Cc1cc(OCC(=O)Nc2ccncc2)c(C)cc1Br do in these assays?
TAAR1 antagonist: -2; CHRM1 antagonist: 37*; CHRM1 PAM: -19; TAAR1 agonist: 16; CHRM1 agonist: 4

What do the screens show for `COC(=O)[C@]12C[C@H](CC(=O)NCc3ccc(OC)c(OC)c3)C(=O)N(CCC3=CCCCC3)C1=C[C@H](COCc1ccccc1)O[C@@H]2C`?
TAAR1 antagonist: -18; TAAR1 agonist: -2

Results for O=C(Nc1ccc(Cl)cc1)Nc1nc(-c2ccccc2O)cs1 ?
TAAR1 antagonist: 4; CHRM1 antagonist: 35*; CHRM1 PAM: -11; TAAR1 agonist: 11; CHRM1 agonist: 9

Results for CC(NC(=O)c1ccc(C(=O)c2ccccc2)cc1)c1ccc(S(N)(=O)=O)cc1 (stereo unspecified) ?
TAAR1 antagonist: 4; CHRM1 antagonist: -6; CHRM1 PAM: 3; TAAR1 agonist: 1; CHRM1 agonist: -6

How did Cc1nnsc1NC(=O)OCc1ccccc1Cl do in these assays?
TAAR1 antagonist: 5; CHRM1 antagonist: 3; CHRM1 PAM: -2; TAAR1 agonist: 41*; CHRM1 agonist: 0

What do the screens show for `Cn1cc(CC(=O)Nc2ccc(Nc3cccnc3)c(Br)c2)c2ccccc21`?
TAAR1 antagonist: 27; TAAR1 agonist: 1

How did COC(=O)c1ccc(/C=N/OCC(=O)NC2CCCC(C)C2C)cc1 (stereo unspecified) do in these assays?
TAAR1 antagonist: 1; CHRM1 antagonist: 31*; CHRM1 PAM: -13; TAAR1 agonist: 8; CHRM1 agonist: 3

What do the screens show for `COc1ccc(S(=O)(=O)N2CCCc3nc(-c4ccc(F)cc4)ccc32)cc1`?
TAAR1 antagonist: 12; TAAR1 agonist: -2

How did CN(C)CCCC1Sc2ccccc2Sc2ccccc21 (stereo unspecified) do in these assays?
TAAR1 antagonist: -19; CHRM1 antagonist: 76*; CHRM1 PAM: -25; TAAR1 agonist: 16; CHRM1 agonist: -3

What do the screens show for `CCOC(=O)N1CCN(C(=S)Nc2cccc(C)c2C)CC1`?
TAAR1 antagonist: 8; CHRM1 antagonist: -9; CHRM1 PAM: 1; TAAR1 agonist: 2; CHRM1 agonist: 19*

What do the screens show for `COc1ccc(-c2csc(N(CCCN(C)C)C(=O)c3ccccc3Cl)n2)cc1`?
TAAR1 antagonist: 2; CHRM1 antagonist: 53*; CHRM1 PAM: -28; TAAR1 agonist: 6; CHRM1 agonist: -9

Results for O=C(COC(=O)c1cc(Br)ccc1O)Nc1ccc2c(c1)OCCO2 ?
TAAR1 antagonist: 51*; CHRM1 antagonist: 0; CHRM1 PAM: 1; TAAR1 agonist: 14; CHRM1 agonist: -2

Results for CCOC(=O)[C@H]1[C@H]2COc3ccc(Br)cc3[C@@H]2N2C(=O)c3c(C)cc(C)cc3NC(=O)[C@@]12C ?
TAAR1 antagonist: 7; CHRM1 antagonist: -2; CHRM1 PAM: 8; TAAR1 agonist: -2; CHRM1 agonist: -2

Results for NC(=O)Nc1ccc(Oc2ncc(C(F)(F)F)cc2Cl)cc1 ?
TAAR1 antagonist: -5; CHRM1 antagonist: 0; CHRM1 PAM: 14; TAAR1 agonist: 0; CHRM1 agonist: -8

How did CCn1c(SCC(=O)N2CCC(C)CC2)nc2c1c(=O)n(C)c(=O)n2C do in these assays?
TAAR1 antagonist: -20; CHRM1 antagonist: -31; CHRM1 PAM: 28*; TAAR1 agonist: 1; CHRM1 agonist: -6

How did CCCOc1ccc(Br)cc1CSC(=N)N do in these assays?
TAAR1 antagonist: 50*; CHRM1 antagonist: 26*; CHRM1 PAM: -16; TAAR1 agonist: 80*; CHRM1 agonist: -3

How did O=S1(=O)CC(N2CCC(c3ccccc3)CC2)CN1Cc1cn(Cc2ccc(C(F)(F)F)cc2)nn1 (stereo unspecified) do in these assays?
TAAR1 antagonist: 37; TAAR1 agonist: 10

How did O=C(CC[C@H]1O[C@@H](n2ccc(=O)[nH]c2=O)[C@H](O)[C@@H]1O)N1CCN(Cc2cccc3ccccc23)CC1 do in these assays?
TAAR1 antagonist: -9; CHRM1 antagonist: -18; CHRM1 PAM: -1; TAAR1 agonist: 4; CHRM1 agonist: -4

How did CCN(CC)c1ccc2cc(C(C)=O)c(=O)oc2c1 do in these assays?
TAAR1 antagonist: 4; CHRM1 antagonist: -23; CHRM1 PAM: 1; TAAR1 agonist: 16; CHRM1 agonist: 13

How did COC(=O)CN1C(=O)S/C(=C/c2ccc(N3CCCCC3)o2)C1=O do in these assays?
TAAR1 antagonist: 60*; CHRM1 antagonist: 15; CHRM1 PAM: -2; TAAR1 agonist: 100*; CHRM1 agonist: 10

Results for CCOC(=O)c1cc(-c2cccs2)nc2c1c(C)nn2-c1ccccn1 ?
TAAR1 antagonist: 28; CHRM1 antagonist: 17; CHRM1 PAM: -8; TAAR1 agonist: 2; CHRM1 agonist: -7

What do the screens show for `Cc1ccccc1C[n+]1cccc2ccccc21`?
TAAR1 antagonist: 5; CHRM1 antagonist: 8; CHRM1 PAM: -7; TAAR1 agonist: 1; CHRM1 agonist: -13

How did COCCN(C(=O)COC(=O)CSc1ccc(Cl)cc1)c1c(N)n(CC(C)C)c(=O)[nH]c1=O do in these assays?
TAAR1 antagonist: -16; CHRM1 antagonist: -9; CHRM1 PAM: 5; TAAR1 agonist: 1; CHRM1 agonist: -4

Results for C=CC[C@@H](CC(=O)N(CCO)Cc1ccccc1)C(=O)N[C@H](COC(=O)[C@@H](CC=C)Cc1ccc(F)cc1)C(C)(C)C ?
TAAR1 antagonist: 19; CHRM1 antagonist: -6; CHRM1 PAM: 5; TAAR1 agonist: 7; CHRM1 agonist: -5

How did O=C(CNC(=O)c1ccc(F)cc1)N/N=C/c1cc(Br)ccc1OCc1ccccc1 do in these assays?
TAAR1 antagonist: 28; CHRM1 antagonist: -4; CHRM1 PAM: 3; TAAR1 agonist: 14; CHRM1 agonist: -6
